Data from ChEMBL document CHEMBL1123290, “Synthesis, antimalarial activity, and quantitative structure-activity relationships of tebuquine and a series of related 5-[(7-chloro-4-quinolinyl)amino]-3-[(alkylamino)methyl] [1,1'-biphenyl]-2-ols and N omega-oxides” (1986).

What was measured:
Format in all cases: functional
Mus musculus [1] = test: Compound was evaluated for parenteral antimalarial activity against Plasmodium berghei in mice (Mus musculus) after single dose (1.25 mg/kg subcutaneously)
Plasmodium berghei [2] = test: Change in mean survival time in control (average 6.2 days) versus treated mice (Mus musculus) after 80 mg/kg subcutaneous dose
Plasmodium berghei [3] = test: Change in mean survival time for control (average 6.2 days) versus treated mice (Mus musculus) after 20 mg/kg subcutaneous dose
Plasmodium berghei [4] = test: Change in mean survival time of Plasmodium berghei infected mice (Mus musculus) after […] subcutaneous dose
Plasmodium berghei [5] = test: Difference in mean survival time of Plasmodium berghei infected mice (Mus musculus) after 10 mg/kg subcutaneous dose
Plasmodium berghei [6] = test: (§1) Change in mean survival time for control (average 6.2 days) versus treated mice (Mus musculus) 72 hrs after […] subcutaneous dose
Plasmodium berghei [7] = test: Change in mean survival time for control (average 6.2 days) versus treated mice (Mus musculus) after 320 mg/kg subcutaneous dose
Plasmodium berghei [8] = test: Antimalarial activity as 60-day survivors in infected mice (Mus musculus) after single 320mg/kg subcutaneous dose 72 hr post infection
How it was run: (§2)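 Mice were infected with a normal drug-sensitive Plasmodium berghei strain. At 72 h postinfection each received one subcutaneous dose of compound dissolved or suspended in peanut oil, in five-mouse groups per dose. The read-out was the number of mice alive at 60 days postinfection, which were scored as cured.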

Mus musculus [9] = test: Antimalarial activity, administered as a single subcutaneous dose of 640 mg/kg, 72 hrs post infection measured as number of mice (Mus musculus) surviving at 60 days post infection; how it was run: as §2
Plasmodium berghei [10] = test: Antimalarial activity in primary screen
Plasmodium berghei [11] = test: Change in mean survival time for control (average 6.2 days) versus treated mice (Mus musculus) after 40 mg/kg subcutaneous dose
Plasmodium berghei [12] = test: Change in mean survival time of Plasmodium berghei infected mice (Mus musculus) on 1.25 mg/kg subcutaneous dose
Plasmodium berghei [13] = test: Change in mean survival time of Plasmodium berghei infected mice (Mus musculus) after 5 mg/kg subcutaneous dose
Plasmodium berghei [14] = test: Change in mean survival time for control (average 6.2 days) versus treated mice (Mus musculus) after 160 mg/kg subcutaneous dose
Plasmodium berghei [15] = test: as §1; remark: listed apart in the source
Plasmodium berghei [16] = test: Change in mean survival time for control (average 6.2 days) versus treated mice (Mus musculus) 72 hrs after 5 mg/kg subcutaneous dose
Mus musculus [17] = test: Antimalarial activity, administered as a single subcutaneous dose of 80 mg/kg, 72 hrs post infection measured as number of mice (Mus musculus) surviving at 60 days post infection; how it was run: as §2
Plasmodium berghei [18] = test: Change in mean survival time for control (average 6.2 days) versus treated mice (Mus musculus) 72 hrs after […] subcutaneous dose
Mus musculus [19] = test: Antimalarial activity of compound administered as a single subcutaneous dose of 40 mg/kg, 72-h postinfection measured as number of mice (Mus musculus) surviving at 60 days postinfection; how it was run: as §2
Plasmodium berghei [20] = test: Change in mean survival time for control (average 6.2 days) versus treated mice (Mus musculus) 72 hrs after 160 mg/kg subcutaneous dose
Plasmodium berghei [21] = test: Change in mean survival time for control (average 6.2 days) versus treated mice (Mus musculus) 72 hrs after 320 mg/kg subcutaneous dose
Plasmodium berghei [22] = test: Antimalarial activity as 60-day survivors in infected mice (Mus musculus) after single 20 mg/kg subcutaneous dose 72hr post infection; how it was run: as §2
Plasmodium berghei [23] = test: Change in mean survival time for control (average of 6.2 days) versus treated mice (Mus musculus) 72 hrs after 80 mg/kg subcutaneous dose
Plasmodium berghei [24] = test: Change in mean survival time for control (average 6.2 days) versus treated mice (Mus musculus) 72 hrs after 20 mg/kg subcutaneous dose
Plasmodium berghei [25] = test: Difference in mean survival time in mice (Mus musculus) (control = 6.2 days) after single 40mg/kg subcutaneous dose 72hr post infection
Plasmodium berghei [26] = test: Change in mean survival time for control (average 6.2 days) versus treated mice (Mus musculus) 72 hrs after 10 mg/kg subcutaneous dose
Mus musculus [27] = test: Compound was evaluated for parenteral antimalarial activity against Plasmodium berghei in mice (Mus musculus) after single dose (80 mg/kg subcutaneously)
Mus musculus [28] = test: Compound was evaluated for parenteral antimalarial activity against Plasmodium berghei in mice (Mus musculus) after single dose (mg/kg subcutaneously) 40
Mus musculus [29] = test: Compound was evaluated for parenteral antimalarial activity against Plasmodium berghei in mice (Mus musculus) after single dose (mg/kg subcutaneously) 20
Plasmodium berghei [30] = test: Antimalarial activity as 60-day survivors in Plasmodium berghei infected mice (Mus musculus) after single 160mg/kg subcutaneous dose 72 hr post infection; how it was run: as §2
Mus musculus [31] = test: Antimalarial activity of compound administered as a single subcutaneous dose of 10mg/kg, 72 hrs post infection measured as number of mice (Mus musculus) surviving at 60 days post infection; how it was run: as §2
Mus musculus [32] = test: Antimalarial activity of compound administered as a single subcutaneous dose of 5mg/kg, 72-h postinfection measured as number of mice (Mus musculus) surviving at 60 days postinfection; how it was run: as §2
Mus musculus [33] = test: Delta MST, difference in mean survival time of the control mice (an average of 6.2 days) from the mean survival time of the treated mice after a single dose of (mg/kg sc) 1.25
Mus musculus [34] = test: Antimalarial activity, administered as a single subcutaneous dose of 40 mg/kg, 72 hrs post infection measured as number of mice (Mus musculus) surviving at 60 days post infection; how it was run: as §2
Mus musculus [35] = test: Antimalarial activity of compound administered as a single subcutaneous dose of 160mg/kg, 72-h postinfection measured as number of mice (Mus musculus) surviving at 60 days postinfection; how it was run: as §2
Mus musculus [36] = test: Antimalarial activity of compound administered as a single subcutaneous dose of 80mg/kg, 72-h postinfection measured as number of mice (Mus musculus) surviving at 60 days postinfection; how it was run: as §2
Plasmodium berghei [37] = test: Change in mean survival time for control (average 6.2 days) versus treated mice (Mus musculus) 72 hrs after 640 mg/kg subcutaneous dose
Mus musculus [38] = test: Antimalarial activity of compound administered as a single subcutaneous dose of 320 mg/kg, 72 hrs post infection measured as number of mice (Mus musculus) surviving at 60 days post infection; how it was run: as §2
Mus musculus [39] = test: Antimalarial activity of compound administered as a single subcutaneous dose of 20 mg/kg, 72 hrs post infection measured as number of mice (Mus musculus) surviving at 60 days post infection; how it was run: as §2

| Structure (SMILES) | Delta MST (Plasmodium berghei [2]) [days] | Delta MST (Plasmodium berghei [3]) [days] | Delta MST (Plasmodium berghei [4]) [days] | Delta MST (Plasmodium berghei [5]) [days] | Delta MST (Plasmodium berghei [6]) [days] | Delta MST (Plasmodium berghei [7]) [days] | No. of mice cured (Plasmodium berghei [8]) | No. of mice cured (Mus musculus [9]) | Delta MST (Plasmodium berghei [11]) [days] | Delta MST (Plasmodium berghei [12]) [days] | Delta MST (Plasmodium berghei [13]) [days] | Delta MST (Plasmodium berghei [15]) [days] | Delta MST (Plasmodium berghei [16]) [days] | No. of mice cured (Mus musculus [17]) | Delta MST (Plasmodium berghei [18]) [days] | Delta MST (Plasmodium berghei [20]) [days] | Delta MST (Plasmodium berghei [21]) [days] | No. of mice cured (Plasmodium berghei [22]) | Delta MST (Plasmodium berghei [24]) [days] | No. of mice cured (Plasmodium berghei [30]) | also measured |
| --- | --- | --- | --- | --- | --- | --- | --- | --- | --- | --- | --- | --- | --- | --- | --- | --- | --- | --- | --- | --- | --- |
| CCN(CC)Cc1cc(Nc2cc[n+]([O-])c3cc(Cl)ccc23)cc(-c2cccc(C(F)(F)F)c2)c1O | 11.7 | 5.9 | -0.1 | 1.1 | 27.9 | 24.9 | 1 | 4 | 8.5 | 0.3 | 0.3 | – | – | – | – | – | – | – | – | – | Delta MST (Mus musculus [1]): 0.3; ED30 (Plasmodium berghei [10]): 113 mg/kg; Delta MST (Plasmodium berghei [14]): 21.1 days |
| CCC(C)NCc1cc(Nc2ccnc3cc(Cl)ccc23)cc(-c2ccc(Cl)cc2)c1O (stereo not given) | – | – | – | – | – | – | 1 | – | – | – | – | 0.2 | 11 | 3 | 2 | 14.2 | 12.5 | 3 | 21 | – | No. of mice cured (Mus musculus [19]): 4; Delta MST (Plasmodium berghei [23]): 14 days; Delta MST (Plasmodium berghei [25]): 15 days; Delta MST (Plasmodium berghei [26]): 23.6 days |
| CCN(CC)Cc1cc(Nc2cc[n+]([O-])c3cc(Cl)ccc23)cc(CN(CC)CC)c1O | – | – | – | – | – | – | 3 | 3 | – | – | – | – | – | – | – | – | – | – | – | 1 | Delta MST (Mus musculus [27]): 8.5 days; Delta MST (Mus musculus [28]): 6.9 days; Delta MST (Mus musculus [29]): 3.9 days |
| CC(C)(C)NCc1cc(Nc2cc[n+]([O-])c3cc(Cl)ccc23)cc(-c2ccc(Cl)cc2)c1O | 20.6 | 28.9 | 0.2 | 26.3 | 13.9 | 13.9 | 4 | 4 | 24.9 | 0 | 11.4 | – | – | 2 | – | – | – | 4 | – | 3 | No. of mice cured (Mus musculus [31]): 1; No. of mice cured (Mus musculus [32]): 1; Delta MST (Plasmodium berghei [14]): 13.4 days; Delta MST (Mus musculus [33]): 0; No. of mice cured (Mus musculus [34]): 4 |
| CC(C)CNCc1cc(Nc2ccnc3cc(Cl)ccc23)cc(-c2ccc(Cl)cc2)c1O | – | – | – | – | – | – | – | – | – | – | – | 0.8 | 5.2 | – | 2 | 4.9 | 11.3 | – | 19.6 | – | No. of mice cured (Mus musculus [35]): 2; No. of mice cured (Mus musculus [36]): 5; No. of mice cured (Mus musculus [19]): 5; Delta MST (Plasmodium berghei [37]): 13.4 days; No. of mice cured (Mus musculus [38]): 2; No. of mice cured (Mus musculus [39]): 2; Delta MST (Plasmodium berghei [26]): 14.8 days |
| CC(C)(C)NCc1cc(Nc2ccnc3cc(Cl)ccc23)cc(-c2ccc(Cl)cc2)c1O [TEBUQUINE] | – | – | – | – | – | – | 1 | – | – | – | – | 0.3 | 11.4 | 3 | 2.3 | 14.9 | 16.4 | 3 | 14.9 | 2 | No. of mice cured (Mus musculus [31]): 2; Delta MST (Plasmodium berghei [37]): 17.1 days; No. of mice cured (Mus musculus [32]): 1; Delta MST (Plasmodium berghei [25]): 19.9 days; No. of mice cured (Mus musculus [34]): 4 |
